# Test results reported in ChEMBL document CHEMBL3997766, “Synthesis and pre-clinical studies of new amino-acid ester thiazolide prodrugs” (Eur J Med Chem, 2017).
# Experiments:
# Rattus norvegicus [1] = assay: Toxicity in Sprague-Dawley rat administered via oral gavage qd for 28 consecutive days; details: in vivo
# Summary of the method: (§1)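 Sub-acute study in Sprague-Dawley rats: 10, 30 or 75 mg/kg given orally once a day for 28 consecutive days as a yellow suspension. There were 4 groups of up to 30 rats each (15M/15F), including a control. Body weight, clinical observations and terminal findings were assessed.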
# Canis familiaris [2] = assay: Toxicity in Beagle dog assessed as emesis at 25 mg/kg, po administered as gelatin capsule once daily for 28 days measured on day 29 followed by 2 weeks recovery period measured on day 43; type: organism-based, Canis lupus familiaris; details: in vivo
# Summary of the method: (§2)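 Sub-acute study in Beagle dogs dosed orally by gelatin capsule at 5, 15 and 25 mg/kg once a day for 28 consecutive days.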
# Rattus norvegicus [3] = assay: Toxicity in Sprague-Dawley rat at 10 to 75 mg/kg administered as oral gavage qd for 28 consecutive days by ophthalmoscopic method; type: organism-based; details: in vivo; summary of the method: as §1
# Canis familiaris [4] = assay: Drug metabolism in Beagle dog assessed as tizoxanide level in plasma administered orally as gelatin capsule once daily for 28 days measured on day 1 and 29; type: ADME, Canis lupus familiaris; details: po, 672 h
# Summary of the method: (§3)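 Beagle dogs received the drug orally in a single gelatin capsule at 5, 15 or 25 mg/kg once daily for 28 consecutive days in a sub-acute toxicity study assessing systemic exposure.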
# Canis familiaris [5] = assay: Toxicity in Beagle dog assessed as change in food consumption up to 25 mg/kg, po administered as gelatin capsule once daily for 28 days; type: organism-based, Canis lupus familiaris; details: in vivo, 672 h; summary of the method: as §2
# Canis familiaris [6] = assay: Toxicity in Beagle dog up to 25 mg/kg, po administered as gelatin capsule once daily for 28 days by ophthalmoscopic method; type: organism-based, Canis lupus familiaris; details: in vivo, 672 h; summary of the method: as §2
# Plasma = assay: Drug metabolism in Sprague-Dawley rat assessed as tizoxanide-glucuronide level in plasma administered via oral gavage qd for 28 consecutive days; type: ADME
# Summary of the method: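 In a sub-acute study, Sprague-Dawley rats were dosed once daily for 28 consecutive days at 10, 30 or 75 mg/kg, given as a yellow suspension. There were four groups of up to 30 rats each (15M/15F) to assess systemic exposure.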
# Rattus norvegicus [7] = assay: Tmax in Sprague-Dawley rat assessed as Tizoxanide level in plasma at 28 mg/kg, po; type: ADME, organism-based; details: in vivo
# Summary of the method: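 Rats in groups of three got a single oral dose (30 mg/kg) or a single intravenous injection (6 mg/kg). Serial blood samples were taken at 5, 10, 15 and 30 min and at 1, 2, 4, 8, 23 and 24 h post-dose for plasma drug and glucuronide levels. Bioavailability came from oral versus intravenous AUC after dose correction to 30 mg/kg.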
# Rattus norvegicus [8] = assay: Toxicity in Sprague-Dawley rat assessed as eosinophilic cytoplasmic bodies in leukocytes of duodenum at 75 mg/kg administered as oral gavage qd for 28 consecutive days measured on day 29 by microscopic method; type: organism-based; details: in vivo
# Summary of the method: (§4)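 Sub-acute study in Sprague-Dawley rats dosed orally with a suspension at 10, 30 and 75 mg/kg once daily for 28 consecutive days. Four groups of up to 30 rats each (15M/15F).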
# Rattus norvegicus [9] = assay: Toxicity in Sprague-Dawley rat assessed as mucosal hyperplasia in duodenum at 75 mg/kg administered as oral gavage qd for 28 consecutive days measured on day 29 by microscopic method; type: organism-based; details: in vivo
# Summary of the method: (§5)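 Sub-acute oral toxicity study in Sprague-Dawley rats. The drug was given once daily for 28 consecutive days at 10, 30 or 75 mg/kg, formulated as a suspension. There were 4 groups of up to 30 rats each (15 male, 15 female). The study evaluated systemic exposure to the drug.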
# Rattus norvegicus [10] = assay: Toxicity in Sprague-Dawley rat assessed as effect on respiratory rate by measuring minute volume dose at 100 to 300 mg/kg administered as single dose via oral gavage; type: organism-based; details: in vivo
# Summary of the method: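 Respiratory safety study: conscious rats, 3 groups of 6 (3M/3F), given single oral-gavage doses of 100, 300 or 1000 mg/kg, with an untreated control group. Respiratory rate (breaths per minute), tidal volume and minute volume were recorded, and mortality was noted.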
# Canis familiaris [11] = assay: Toxicity in Beagle dog assessed as effect on hematology up to 25 mg/kg, po administered as gelatin capsule once daily for 28 days measured on day 29; type: organism-based, Canis lupus familiaris; details: in vivo, 672 h; summary of the method: as §2
# Rattus norvegicus [12] = assay: Toxicity in Sprague-Dawley rat assessed as increase in spleen to body weight ratio at 75 mg/kg administered as oral gavage qd for 28 consecutive days measured on day 29; type: organism-based; details: in vivo; summary of the method: as §4
# Rattus norvegicus [13] = assay: Neurotoxicity in Sprague-Dawley rat assessed as tremors at 1000 mg/kg administered as single dose via oral gavage after 4 to 24 hrs; type: toxicity, organism-based; details: in vivo
# Summary of the method: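 Three groups of 10 rats (5M/5F) received a single dose by oral gavage of 100, 300 or 1000 mg/kg, and an untreated group served as control. Clinical signs of CNS effects were recorded at 4 and 24 h after treatment.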
# Canis familiaris [14] = assay: Toxicity in Beagle dog assessed as early death at 5 to 25 mg/kg, po administered as gelatin capsule once daily for 28 days measured on day 29; type: organism-based, Canis lupus familiaris; details: in vivo, 672 h
# Summary of the method: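 Sub-acute study in Beagle dogs: 5, 15 or 25 mg/kg/day given orally in a single gelatin capsule once a day for 28 consecutive days to assess systemic exposure and toxicity, with NOAEL determination.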
# Canis familiaris [15] = assay: Toxicity in Beagle dog assessed as gross necropsy up to 25 mg/kg, po administered as gelatin capsule once daily for 28 days followed by two weeks of recovery period; type: organism-based, Canis lupus familiaris; details: in vivo, 672 h; summary of the method: as §2
# Rattus norvegicus [16] = assay: Toxicity in Sprague-Dawley rat assessed as mucosal hyperplasia in duodenum at 75 mg/kg administered as oral gavage qd for 28 consecutive days followed by 2 weeks recovery period by microscopic method; type: organism-based; details: in vivo, 336 h; summary of the method: as §5
# Canis familiaris [17] = assay: Cardiotoxicity in Beagle dog up to 25 mg/kg, po administered as gelatin capsule once daily for 28 days measured 1 hr post last dose on one of last 3 days of dosing; type: toxicity, organism-based, Canis lupus familiaris; details: in vivo; summary of the method: as §3
# Rattus norvegicus [18] = assay: Neurotoxicity in Sprague-Dawley rat at 100 to 300 mg/kg, po administered via gavage as single dose after 4 to 24 hrs; type: toxicity, organism-based; details: in vivo
# Summary of the method: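 CNS safety study in rats: single oral-gavage doses of 100, 300 or 1000 mg/kg to 3 groups of 10 (5M/5F), with an untreated control group. Clinical signs (activity, abdominal tone, breathing, tremors, pain response) were recorded at 4 and 24 h after dosing, and mortality was noted.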
# Rattus norvegicus [19] = assay: Toxicity in Sprague-Dawley rat assessed as increase in liver to body weight ratio at 75 mg/kg administered as oral gavage qd for 28 consecutive days measured on day 29; type: organism-based; details: in vivo; summary of the method: as §4
# Canis familiaris [20] = assay: Toxicity in Beagle dog up to 25 mg/kg, po administered as gelatin capsule once daily for 28 days measured on day 29 followed by two weeks of recovery period; type: organism-based, Canis lupus familiaris; details: in vivo, 672 h; summary of the method: as §2
# Rattus norvegicus [21] = assay: Toxicity in Sprague-Dawley rat assessed as decrease in serum total albumin level at 75 mg/kg administered as oral gavage qd for 28 consecutive days followed by 2 weeks recovery period measured on day 43; type: organism-based; details: in vivo, 336 h; summary of the method: as §4
# Rattus norvegicus [22] = assay: Toxicity in Sprague-Dawley rat assessed as eosinophilic cytoplasmic bodies in epithelial cells of stomach at 10 to 75 mg/kg administered as oral gavage qd for 28 consecutive days measured on day 29 by microscopic method; type: organism-based; details: in vivo; summary of the method: as §1
# Canis familiaris [23] = assay: Toxicity in Beagle dog up to 25 mg/kg, po administered as gelatin capsule once daily for 28 days measured on day 29; type: organism-based, Canis lupus familiaris; details: in vivo, 672 h; summary of the method: as §2
# Rattus norvegicus [24] = assay: Toxicity in Sprague-Dawley rat assessed as erosions in stomach at 30 to 75 mg/kg administered as oral gavage qd for 28 consecutive days measured on day 29 by microscopic method; type: organism-based; details: in vivo; summary of the method: as §1
# Rattus norvegicus [25] = assay: Elimination half life in Sprague-Dawley rat assessed as Tizoxanide level at 28 mg/kg, po; type: ADME, organism-based; details: in vivo
compound,measurement,setting,value
CC(C)(C)[C@H](N)C(=O)Oc1ccccc1C(=O)Nc1ncc([N+](=O)[O-])s1.Cl,NOAEL,Rattus norvegicus [1],10 mg/kg
same,Activity,Canis familiaris [2],Non-Toxic
same,Activity,Rattus norvegicus [3],Non-Toxic
same,Drug metabolism,Canis familiaris [4],Dose-dependent effect
same,Activity,Canis familiaris [5],Non-Toxic
same,Activity,Canis familiaris [6],Non-Toxic
same,Drug metabolism,Plasma,Dose-dependent effect
same,Tmax,Rattus norvegicus [7],5 to 15 min
same,Activity,Rattus norvegicus [8],Toxic
same,Activity,Rattus norvegicus [9],Toxic
same,Activity,Rattus norvegicus [10],Non-Toxic
same,Activity,Canis familiaris [11],Non-Toxic
same,Activity,Rattus norvegicus [12],Toxic
same,Activity,Rattus norvegicus [13],Toxic
same,Activity,Canis familiaris [14],Non-Toxic
same,Activity,Canis familiaris [15],Non-Toxic
same,Activity,Rattus norvegicus [16],Non-Toxic
same,Activity,Canis familiaris [17],Non-Toxic
same,Activity,Rattus norvegicus [18],Non-Toxic
same,Activity,Rattus norvegicus [19],Toxic
same,Activity,Canis familiaris [20],Non-Toxic
same,Activity,Rattus norvegicus [21],Toxic
same,Activity,Rattus norvegicus [22],Toxic
same,Activity,Canis familiaris [23],Non-Toxic
same,Activity,Rattus norvegicus [24],Toxic
same,beta t1/2,Rattus norvegicus [25],33 min
